Here are results for three molecules from publication PMC3738169 (Journal of medicinal chemistry, 2012).

Series [1] concerns p-Akt T308 (PI3K/Akt pathway) in prostate cancer C4-2 cells. The series is described as follows: p-Akt T308 Western blot in C4-2 cells. The class given is cell-based. Put shortly:
(§1)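 BT-549 cells (RPMI 1640, 10% FBS, 0.023 U/mL insulin) and C4-2 cells (RPMI 1640, 10% FBS) were seeded at 4×105 per 6 cm dish, grown 48 h to about 80% confluence, then moved to serum-free medium. Dosing was a 30 min concentration series with DMSO control, or a 3 h series or 30 min–6 h time course with PBS control. Lysates went to 12% SDS-PAGE and were probed for p-Akt T308, Akt and β-actin, with infrared detection and densitometry.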

Series [2] relates to p-Akt T308 (PI3K/Akt pathway) in breast cancer BT-549 cells. The series is described as follows: p-Akt T308 Western blot in BT-549 cells. The class given is cell-based. A digest of the protocol:
as §1
(A western blot detects proteins with antibodies after separation by electrophoresis.)

Series [3] concerns C4-2LucBAD cells. Particulars: C42LucBAD cells that ectopically express BAD; cited from earlier work.
A further series is described as follows: Water solubility. To be noted: qualitative statement.
The subject of series [4] is p-Akt T308 in glioblastoma-astrocytoma U-87 MG cells. The series can be described thus: p-Akt T308 Western blot in U-87 MG cells. The class given is cell-based. Particulars: U-87 MG cells (no PSA) incubated with 11, 3 h, control PBS. A digest of the protocol: (§2)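 Cells were seeded at 4×105 per 6 cm dish, grown 48 h to about 80% confluence, then exposed to test compound for 3 h with PBS as control. C4-2LucBAD cells were in RPMI 1640, serum-free for 18 h beforehand. LNCaP cells were in T-Medium with 2.5% FBS. U-87 MG cells were in DMEM, serum-free. HEPES pH 7.4 lysates with protease and phosphatase inhibitors were blotted for p-Akt T308, Akt and β-actin.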

The test system of series [5] is C4-2LucBAD cells. The series is described as follows: Caspase 3 assay in C4-2LucBAD cells. It counts as cell-based.
In series [6] the test system is purified active human PSA; p-Akt T308 in BT-549 cells. The series can be described thus: Cleavage of compound 11 with purified PSA, then p-Akt T308 in BT-549 cells. Particulars: 11 without PSA, added to BT-549 cells for 30 min. It counts as cell-based. A digest of the protocol: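 Test compound was pre-incubated 6 h at 37 °C in 50 mM Tris-HCl, 0.1 M NaCl, pH 7.8 with increasing concentrations of enzymatically active PSA purified from human semen. It was then applied for 30 min to serum-starved BT-549 cells, maintained in RPMI 1640 with 10% FBS and 0.023 U/mL insulin. p-Akt T308 was read by Western blot against a PBS control, in three independent experiments.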

Series [7] deals with p-Akt T308 in C4-2LucBAD cells. The series is described as follows: p-Akt T308 Western blot in C4-2LucBAD cells. The class given is cell-based. To be noted: 3 h, dose-response, control PBS. A digest of the protocol:
as §2

The test system of series [8] is p-Akt T308 in breast cancer BT-549 cells. The series is described as follows: C4-2 conditioned medium assay. The class given is cell-based. To be noted: 11 incubated in media conditioned by BT-549 cells. Put shortly:
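Test compound held 6 h at 37 °C (5% CO2, humidified) in serum-free medium on producer cells; this line's arm used BT-549-conditioned medium. Medium then transferred to BT-549 cells for 3 h. Cells seeded 4×10^5 per 6 cm dish, grown 48 h to ~80% confluence; BT-549 medium carried 0.023 U/mL insulin. Phospho-Akt T308 read by Western blot of clarified lysates; n=3.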

In series [9] the test system is p-Akt T308 in prostate cancer LNCaP cells. The series can be described thus: p-Akt T308 Western blot in LNCaP cells. To be noted: LNCaP cells incubated with 11, 3 h, dose-response, control PBS. The class given is cell-based. Put shortly:
as §2

Regarding `CC(C)CC(N)C(=O)OCc1ccc(-c2cccc3c(=O)cc(N4CCOCC4)oc23)cc1` (stereo not shown) [Compound 10, 4-(2-morpholino-4-oxo-4H-chromen-8-yl) benzyl-2-amino-4-methylpentanoate], in series [1] (C4-2 and BT-549 cells, p-Akt T308 read-out, 30 min), the “PI3 kinase inhibitory potency relative to LY294002” value was “comparable to LY294002”. In addition, the “concentration that completely inhibited Akt phosphorylation” value in [1] (C4-2 cells, 30 min, dose-response analysis) came out at 30 µM; in series [2] (BT-549 cells, 30 min, dose-response analysis), 30 µM.

With `O=c1cc(N2CCOCC2)oc2c(-c3ccccc3)cccc12` [LY294002], the induction of apoptosis entry with C4-2LucBAD cells [3] is given as “induces apoptosis”. Moreover, in the series “Water solubility”, the water solubility result is on record as “poor water solubility”.

For “Mu-LEHSSKLQL-8-(4-(Hydroxymethyl)phenyl)-2-morpholino-4H-chromen-4-one [Compound 11]”, the “p-Akt T308 levels” value in series [4] is recorded as “No significant reduction”; in series [1] (C4-2 cells incubated with 11, 3 h, dose-response, control PBS), “dose-dependent reduction”; in [2] (BT-549 cells (no PSA) incubated with 11, 3 h, control PBS) it was “No significant reduction”; in series [7], “dose-dependent reduction”; in series [9], “dose-dependent reduction”. For the same molecule, the “Caspase 3 activity compared with active inhibitor” value in the series on C4-2LucBAD cells [5] (6 h) is “Somewhat lower levels”. Besides, the “Caspase 3 activity (apoptosis)” value in the series with C4-2LucBAD cells [5] (6 h after administration, fluorogenic substrate Ac-DEVD-7-amido-4-trifluoromethylcoumarin, n=2, vs DMSO control) was “increased”. Moreover, in series [6], the “p-Akt T308 levels in BT-549 cells, 11 without enzymatically active PSA” value is on record as “had no effect”. The “p-Akt T308 levels, time course” value is reported as “time-dependent reduction” in series [1] (C4-2 cells treated with 11 from 30 min to 6 h, vs control, Western blot, three independent experiments) and “no significant differences” in series [2] (BT-549 cells treated with 11 from 30 min to 6 h, Western blot, three independent experiments). Also, the “p-Akt T308 levels in BT-549 cells after 11 incubated in BT-549 conditioned media” value in series [8] is recorded as “had no effects”.
